Measured values reported in ChEMBL document CHEMBL4616704, “Discovery of an Atropisomeric PI3Kβ Selective Inhibitor through Optimization of the Hinge Binding Motif” (ACS Med Chem Lett, 2020).

What was measured:
Cytochrome P450 3A4 = Cytochrome P450 3A4 (Homo sapiens, UniProt P08684); test: Inhibition of human CYP3A4; assay type: ADME
[1] = biological target: T1, Phosphatidylinositol 4,5-bisphosphate 3-kinase catalytic subunit beta isoform (Homo sapiens, UniProt P42338); test: Inhibition of PI3Kbeta in PTEN-deficient human LNCaP C4-2 cells assessed as reduction in AKT phosphorylation at Ser473 residue after 2 hrs by mesoscale assay; assay type: cell-based
How it was run: (§1)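 Cellular readout: pAKT1 Ser473 normalized to total AKT1, expressed as units pAKT1 Ser473 per nanogram total AKT1; cells treated under serum-free conditions.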

[2] = biological target: T1, Phosphatidylinositol 4,5-bisphosphate 3-kinase catalytic subunit beta isoform; test: Inhibition of PI3Kbeta in PTEN-deficient human MDA-MB-415 cells assessed as reduction in AKT phosphorylation at Ser473 residue after 2 hrs by mesoscale assay; assay type: cell-based; how it was run: as §1
[3] = MRT in Sprague-Dawley rat at 1 mg/kg administered as iv infusion for 30 mins and measured after 24 hrs by ESI-LC/MS/MS analysis; assay type: ADME, organism-based; conditions: in vivo
[4] = MRT in Beagle dog at 1 mg/kg administered as iv infusion for 30 mins and measured after 24 hrs by ESI-LC/MS/MS analysis; assay type: ADME, organism-based, Canis lupus familiaris; conditions: in vivo
[5] = Oral bioavailability in Beagle dog at 5 mg/kg dosed via gavage after 24 hrs by ESI-LC/MS/MS analysis; assay type: ADME, organism-based, Canis lupus familiaris; conditions: in vivo
[6] = Protein binding in cynomolgus monkey plasma at 1 mg/kg administered as iv infusion for 30 mins and measured after 24 hrs by ESI-LC/MS/MS analysis; assay type: ADME, organism-based, Macaca fascicularis; conditions: read-out: PPB (converted)
[7] = Terminal half life in cynomolgus monkey at 1 mg/kg administered as iv infusion for 30 mins and measured after 24 hrs by ESI-LC/MS/MS analysis; assay type: ADME, organism-based, Macaca fascicularis; conditions: in vivo, read-out: beta t1/2 (converted)
[8] = Ocular toxicity in Beagle dog assessed as irreversible damage by measuring red conjuctiva at 10 to 40 mg/kg/day administered for 7 days and measured from day 4 to day 7; assay type: organism-based, Canis lupus familiaris; conditions: in vivo, 168 h
[9] = Ocular toxicity in Beagle dog assessed as irreversible damage by measuring retinal degeneration at 10 to 100 mg/kg/day administered for 7 days by microscopic analysis; assay type: organism-based, Canis lupus familiaris; conditions: in vivo, 168 h
[10] = Ocular toxicity in Beagle dog assessed as irreversible damage by measuring decrease in electroretinography response at 10 to 100 mg/kg/day administered for 7 days measured on day 6 by ERG and OCT analysis; assay type: organism-based, Canis lupus familiaris; conditions: in vivo, 168 h

T1 sequence (P42338 whole entry, canonical isoform): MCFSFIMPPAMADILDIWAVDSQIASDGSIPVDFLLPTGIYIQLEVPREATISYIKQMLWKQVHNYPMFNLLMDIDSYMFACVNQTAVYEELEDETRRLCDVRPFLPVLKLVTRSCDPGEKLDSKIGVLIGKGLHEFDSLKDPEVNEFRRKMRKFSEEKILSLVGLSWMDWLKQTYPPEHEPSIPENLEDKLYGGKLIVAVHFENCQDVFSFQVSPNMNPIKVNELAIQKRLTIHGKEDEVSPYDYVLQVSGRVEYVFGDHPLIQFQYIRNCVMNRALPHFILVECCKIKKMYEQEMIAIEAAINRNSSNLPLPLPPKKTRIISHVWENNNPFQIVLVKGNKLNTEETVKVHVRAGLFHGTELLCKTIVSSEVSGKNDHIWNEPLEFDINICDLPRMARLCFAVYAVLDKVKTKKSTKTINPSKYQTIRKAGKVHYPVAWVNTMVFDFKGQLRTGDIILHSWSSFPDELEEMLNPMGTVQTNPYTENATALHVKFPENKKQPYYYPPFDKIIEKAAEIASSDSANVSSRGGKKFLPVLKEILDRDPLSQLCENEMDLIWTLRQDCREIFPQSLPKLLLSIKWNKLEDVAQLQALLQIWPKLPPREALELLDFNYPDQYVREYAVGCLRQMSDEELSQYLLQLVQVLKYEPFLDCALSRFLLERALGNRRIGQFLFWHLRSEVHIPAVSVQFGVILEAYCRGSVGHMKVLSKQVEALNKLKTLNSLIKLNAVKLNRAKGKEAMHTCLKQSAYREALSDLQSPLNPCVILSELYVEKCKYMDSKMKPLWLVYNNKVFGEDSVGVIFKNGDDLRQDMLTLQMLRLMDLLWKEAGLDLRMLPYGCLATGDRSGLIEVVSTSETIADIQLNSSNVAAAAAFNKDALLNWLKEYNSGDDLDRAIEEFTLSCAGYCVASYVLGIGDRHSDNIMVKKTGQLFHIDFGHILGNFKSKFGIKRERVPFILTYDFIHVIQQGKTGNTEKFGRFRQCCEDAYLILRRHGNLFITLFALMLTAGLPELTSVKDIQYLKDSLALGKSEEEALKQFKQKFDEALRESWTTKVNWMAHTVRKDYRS
Chain of Cytochrome P450 3A4 (P08684 whole entry, canonical isoform): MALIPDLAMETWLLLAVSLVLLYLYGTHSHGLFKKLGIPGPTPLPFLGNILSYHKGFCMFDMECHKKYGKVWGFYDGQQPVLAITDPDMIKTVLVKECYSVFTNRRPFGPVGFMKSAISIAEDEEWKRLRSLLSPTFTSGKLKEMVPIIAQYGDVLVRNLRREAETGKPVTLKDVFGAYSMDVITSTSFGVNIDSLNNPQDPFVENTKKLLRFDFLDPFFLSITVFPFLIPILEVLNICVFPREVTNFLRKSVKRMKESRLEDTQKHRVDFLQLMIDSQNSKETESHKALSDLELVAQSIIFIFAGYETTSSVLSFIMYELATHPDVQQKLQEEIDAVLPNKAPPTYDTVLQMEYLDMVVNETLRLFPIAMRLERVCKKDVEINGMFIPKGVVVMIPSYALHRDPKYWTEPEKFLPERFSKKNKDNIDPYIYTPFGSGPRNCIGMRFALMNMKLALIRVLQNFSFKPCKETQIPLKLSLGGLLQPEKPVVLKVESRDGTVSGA

IC50 (Cytochrome P450 3A4): 24000 nM
EC50 [1]: 24 nM
EC50 [2]: 15 nM
MRT [3]: 1.3 h
MRT [4]: 7.3 h
bioavailability [5]: 76%
fraction unbound at 24 h [6]: 0.16
half-life [7]: 4.1 h
SMILES: Cc1nc2c(-c3nnc[nH]3)cc(-c3ccnc(C#N)c3)cc2n1-c1ccnc2c(F)ccc(F)c12
Activity [8]: Toxic
Activity [9]: Toxic
Activity [10]: Toxic
